According to paper PMC8266733 (Acta physiologica (Oxford, England), 2021):
Entries after “also recorded” stand apart in the source; their conditions may differ.

How the values were obtained:
[1] = system: Hela-Parkin or Hela-Parkin/USP30 cells
[2] = Tissue concentrations 24 hours post-dose, LC/MS/MS; assay type: in vivo; conditions: 25 mg/kg i.p., Male C57BL/6 Mice
In short: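 Mice were given a single 25 mg/kg i.p. dose of test compound in 1% DMSO/sesame oil and euthanized at 24 h. Transcardial perfusion preceded brain collection; heart was also harvested. Tissues were rinsed in cold distilled water, blotted dry, weighed and stored on dry ice. Concentrations (ng/g) were measured by LC/MS/MS.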

USP30 [3] = target: T1, USP30 (Homo sapiens, UniProt Q70CQ3); conditions: this compound and similar structures; cited from earlier work
T1 sequence (Q70CQ3 1-517): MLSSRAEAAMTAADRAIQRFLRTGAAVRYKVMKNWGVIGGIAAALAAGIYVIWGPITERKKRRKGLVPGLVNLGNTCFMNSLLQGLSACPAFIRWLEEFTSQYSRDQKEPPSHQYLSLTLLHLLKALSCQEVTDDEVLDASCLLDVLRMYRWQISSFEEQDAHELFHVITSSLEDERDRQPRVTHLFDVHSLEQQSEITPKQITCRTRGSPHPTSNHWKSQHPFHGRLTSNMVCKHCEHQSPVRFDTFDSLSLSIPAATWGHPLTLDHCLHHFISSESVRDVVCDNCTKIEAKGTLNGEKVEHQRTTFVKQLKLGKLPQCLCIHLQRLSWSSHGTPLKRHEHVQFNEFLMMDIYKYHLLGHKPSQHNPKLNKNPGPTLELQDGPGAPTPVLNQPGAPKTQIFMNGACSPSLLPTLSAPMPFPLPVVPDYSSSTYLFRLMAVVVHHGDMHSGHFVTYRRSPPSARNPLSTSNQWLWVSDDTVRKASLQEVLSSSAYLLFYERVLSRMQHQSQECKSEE

mt-Keima mice [4] = assay: In vivo mitophagy in mt-Keima mice
In short: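 mt-Keima mice of both sexes received test compound in 1% DMSO/sesame oil at 25 mg/kg/day i.p. for five doses; controls got vehicle (n=4 control, n=5 treated). In heart and liver sections, mt-Keima was excited sequentially at 458 and 561 nm with 570–695 nm emission. Four images per tissue were averaged and normalized to the control mean (set to one). Heart and liver LC3 I/II were immunoblotted against actin.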

USP30 [5] = target: T1, USP30; assay: TOM20 ubiquitination and turnover; assay type: cell-based
In short: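 HeLa-Parkin cells, with or without lentivirally expressed Myc-USP30, were pretreated with test compound at several concentrations. They were then exposed to 5 μM oligomycin plus 5 μM antimycin A for up to 18 h, with 10 μM QVD during 18 h exposures. RIPA lysates (pH 8.0, on ice) were immunoblotted for ubiquitinated TOM20, TOM20, TOM40 and TIM23 with infrared detection. Three independent experiments.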

WT and Mfn2−/− MEF cells = assay: Mitochondrial morphology by confocal microscopy; assay type: cell-based, mouse; conditions: 3 or 10 μg/ml ST-539, 24 h
[6] = Plasma pharmacokinetics after i.p. injection, LC-MS/MS; assay type: in vivo; conditions: 25 mg/kg i.p., mice
In short: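 Adult male mice were dosed once at 25 mg/kg i.p. with test compound in 1% DMSO/sesame oil. Serial blood was taken at 0.083, 0.25, 0.5, 1, 2, 4 and 8 h, with terminal cardiac puncture at 24 h, into K2EDTA tubes kept on ice. Plasma was frozen at −70 °C and assayed by LC-MS/MS (n=3 per time point). Parameters were derived from the concentration-time curve.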

[7] = system: HeLa-Parkin cells expressing USP30; assay: FACS analysis of A/O-induced mitophagy using mt-Keima fluorescence; assay type: cell-based
In short: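 HeLa-Parkin and HeLa-Parkin cells with lentivirally expressed Myc-USP30, stably expressing mt-Keima, grown in DMEM/10% FBS. Pretreated with DMSO or test compound at 3 μg/ml, then exposed to 1 μM oligomycin plus 1 μM antimycin A for 1.5 h (legend: 2 h). Cells were trypsinized, PBS-washed and resuspended in PBS. Flow cytometry scored cells with lysosomal (pH 4) mt-Keima.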

mt-Keima mice [8] = conditions: mouse, in vivo
[9] = system: Hela cells, Hela cells expressing YFP-Parkin and PINK1 KO Hela cells expressing YFP-Parkin; assay type: cell-based
In short: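 Parental HeLa, HeLa stably expressing YFP-Parkin, and PINK1 KO HeLa expressing YFP-Parkin were pretreated with test compound at 1 or 3 μg/ml. They were then given 5 μM oligomycin plus 5 μM antimycin A; the 18 h exposure included 10 μM QVD. Cells were lysed on ice in RIPA buffer (pH 8.0, protease inhibitors) and blotted for TOM20 ubiquitination, TOM20 and NDP52. Infrared secondaries were imaged; three independent experiments.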

[10] = system: Hela-Parkin and Hela-Parkin cells expressing USP30; assay: Seahorse assay of oxygen consumption; assay type: cell-based; conditions: 24 h of ST-539 treatment at high dose

## N#CC(C#N)=NNc1ccc(OC(F)(F)F)cc1 [FCCP, Carbonyl cyanide-p-trifluoromethoxyphenylhydrazone]
[1]
  TMRM staining (mitochondrial membrane potential): significant loss of staining

## CC(C)(C)NS(=O)(=O)c1cccc2c(NC(=O)C(Cc3ccccc3)NC(=O)c3ccccc3)cccc12 (stereo not shown) [ST-539]
[2]
  Tissue concentration, Brain, Mean: 17.4 ng/g
  Tissue concentration, Heart, Mean: 37.0 ng/g
USP30 [3]
  inhibition of USP30 enzyme function in vitro: selectively inhibit USP30 enzyme function
mt-Keima mice [4]; 25mg/kg/day for 5 days, heart versus control hearts
  LC3-II/LC3-I ratio (LC3 I/II immunoblotting): increase; also recorded: increased levels of LC3-II
mt-Keima mice [4]; 25mg/kg/day i.p. for 5 days, heart
  cardiac mitophagy (mt-Keima red signal in the heart tissue): marked induction of the red signal
mt-Keima mice [4]; 25mg/kg/day i.p. for 5 days, hippocampus (data not shown)
  mitophagic flux in the hippocampus of the brain: remains unchanged
mt-Keima mice [4]; 25mg/kg/day i.p. for 5 days, liver
  mitophagic flux in the liver: remains unchanged
USP30 [5]; 18h A/O treatment, Hela-Parkin cells overexpressing USP30
  TIM23 and TOM40 degradation: restored TIM23 and TOM40 degradation
USP30 [5]; A/O treatment, ST-539 at indicated concentrations
  TOM20 ubiquitination versus ST-539 dosage: close correlation
USP30 [5]; ST-539 at 10 μg/ml, A/O treatment, in the presence of USP30
  loss of TOM20 protein level: ~ 90%
WT and Mfn2−/− MEF cells; Mfn2−/− MEF cells
  elongation of mitochondria: did not induce the elongation of mitochondria significantly
WT and Mfn2−/− MEF cells; wild type MEFs
  mitochondrial morphology: failed to change the mitochondrial morphology
[6]
  AUC0-inf: 4240 ng·h/mL
  AUC0-last: 4162 ng·h/mL
  Cmax: 1427 ng/mL
  MRT0-inf: 4.27 h
  MRT0-last: 3.86 h
  Tlast: 24.0 h
  Tmax: 1.33 h
  area under the plasma drug concentration-time curve (AUC): ~ 4.2 μg•h/ml
  maximum plasma concentration (Cmax): about 1.4 μg/ml
[7]; ST-539 3μg/ml prior to A/O, HeLa-Parkin cells expressing USP30
  A/O induced mitophagy (lysosomal positive mt-Keima): restored A/O induced mitophagy
[7]; cellular studies, no mitochondrial stress
  mitophagy in the absence of mitochondrial stress: minimal change
mt-Keima mice [8]
  safety of the current dosage in mice: appears to be safe
[9]; cells expressing ectopic Parkin and endogenous PINK1, ST-539 1 or 3μg/ml
  A/O induced TOM20 ubiquitination and decline in TOM20 level: further potentiated
[9]; long term treatment (18 h), 3μg/ml ST-539, WT Hela or PINK1 KO cells
  TOM20 ubiquitination independent of PINK1/Parkin: did not promote TOM20 ubiquitination
[10]
  basal and maximal respiration: slight increase
